Published values collected from several papers.
Lines come from different studies, so protocols differ.
CDK3 with cyclin E: Cyclin-dependent kinase 3, with cyclin E (CDK3, Homo sapiens, UniProt Q00526)
CDK3 with cyclin E2: Cyclin-dependent kinase 3, with cyclin E2 (CDK3, Homo sapiens, UniProt Q00526)
CDK3: Cyclin-dependent kinase 3 (CDK3, Homo sapiens, UniProt Q00526)
CDK3 with cyclin E1: Cyclin-dependent kinase 3, with cyclin E1 (CDK3, Homo sapiens, UniProt Q00526)

CCN(CC)CCNC(=O)c1c(C)[nH]c(/C=C2\C(=O)Nc3ccc(F)cc32)c1C — inhibition (CDK3 with cyclin E; enzyme activity; inhibitor; 10 µM): 41%
O=C(Nc1cnn(-c2csc(C(=O)NC3COC3)c2)c1)Nc1c(F)cccc1Cl — remaining activity (CDK3 with cyclin E2; enzyme activity; inhibitor; 5 µM): 109%
Cc1cc(NC(=O)c2cccc(S(F)(F)(F)(F)F)c2)cc(-n2ccn3nc(-c4cccnc4)cc23)c1 — remaining binding (CDK3; cell-free assay; competition with immobilised ligand; 1 µM): 100%
Cc1ccc(Nc2nccc(N(C)c3ccc4c(C)n(C)nc4c3)n2)cc1S(N)(=O)=O — inhibition (CDK3 with cyclin E; enzyme activity; inhibitor; 0.3 µM): -4%
Cc1cnc(NC2CCOCC2)nc1-n1cnc(C(=O)NC(CN)c2cc(F)cc(Cl)c2)c1 (stereo not drawn) — remaining activity (CDK3 with cyclin E; enzyme activity; inhibitor; radiometric; 1 µM): 5%
N#CCCc1ccc2c(c1)-c1[nH]c3ccc([N+](=O)[O-])cc3c1CC(=O)N2 — remaining signal (CDK3 with cyclin E; cell-free assay; 0.5 µM): 39.7%
CS(=O)(=O)NCC[C@H](NC(=O)c1cncc2c1cnn2-c1ccc(F)cc1)c1ccnc(S(C)(=O)=O)c1 — remaining binding (CDK3; cell-free assay; competition with immobilised ligand; 1 µM): 100%
Cc1sc(C(=O)NC2COC2)cc1-n1cc(NC(=O)Nc2c(F)cccc2Cl)cn1 — remaining activity (CDK3 with cyclin E; enzyme activity; inhibitor; 10 µM): 91.2%
NS(=O)(=O)c1cc(NC(=O)Cc2ccccc2)ccc1Oc1cccc(Cl)c1 — remaining binding (CDK3; cell-free assay; competition with immobilised ligand; 1 µM): 92%
Cc1ccc(NC(=O)c2ccc(C)c(C(F)(F)F)c2)cc1C#Cc1nn(C2CCC(O)CC2)c2ncnc(N)c12 (stereo not drawn) — remaining signal (CDK3 with cyclin E; cell-free assay; 10 µM): 93%
O=C1Nc2ccc(Cl)cc2C1=Cc1cc(Cl)c(O)c(Cl)c1 — remaining signal (CDK3 with cyclin E; cell-free assay; 0.5 µM): 85.4%
CN1CC(Oc2cnc(C#N)cc2-c2ccn3nc(NC(=O)C4CC4)cc3c2)C1 — inhibition (CDK3 with cyclin E; enzyme activity; inhibitor; 1 µM): 4%
Cc1cc(-n2nc(Cc3cc(F)cc(C(F)(F)F)c3)nc2C)ccc1C(N)=O — remaining binding (CDK3; cell-free assay; competition with immobilised ligand; 1 µM): 100%
O=C(Nc1cnn(-c2csc(C(=O)NC3COC3)c2)c1)Nc1ccccc1Cl — remaining activity (CDK3 with cyclin E2; enzyme activity; inhibitor; 5 µM): 95.8%
COc1cc(Cl)c(C(=O)N[C@@H](CN[C@H]2CC[C@@H](N)CC2)Cc2ccc(C#N)cc2)cc1-c1ccc(CN[C@H](C)c2ccc(C)cc2)o1 — remaining activity (CDK3 with cyclin E; enzyme activity; inhibitor; 1 µM): 99%
CC(C)c1ccc(NC(=O)c2cccs2)c(-c2nc3ccccc3[nH]c2=O)c1 — activity vs control (CDK3 with cyclin E; enzyme activity; inhibitor; 1 µM): 109%
CC(C)(O)[C@H]1CC[C@H](Nc2ccc3ncc(-c4cccc(C(F)(F)F)c4)n3n2)CC1 — remaining activity (CDK3 with cyclin E; enzyme activity; inhibitor; 1 µM): 105%
CN(C)c1ncnc(-c2ccc3nc(Nc4cc(CN5CCN(C(=O)CC(F)(F)F)CC5)ccn4)[nH]c3c2)c1Cl — remaining binding (CDK3; cell-free assay; competition with immobilised ligand; 1 µM): 86%
O=C(CSc1nc2nccnc2c(=O)n1CCc1ccccc1)Nc1nccs1 — inhibition (CDK3 with cyclin E1; enzyme activity; inhibitor; 10 µM): -19%
CC(C)(C)c1nc(-c2cccc(NS(=O)(=O)c3c(F)cccc3F)c2F)c(-c2ccnc(N)n2)s1 — remaining activity (CDK3 with cyclin E1; enzyme activity; inhibitor; radiometric; 1 µM): 103%
CCCCN(CCCC)C(=O)CN1C[C@H](c2cc(OC)c3c(c2)OCO3)[C@@H](C(=O)O)[C@@H]1CC(C)(C)CCC — remaining binding (CDK3; cell-free assay; competition with immobilised ligand; 1 µM): 100%
CNC(=O)c1cc(Oc2ccc(NC(=O)Nc3ccc(Cl)c(C(F)(F)F)c3)cc2)ccn1 — inhibition (CDK3 with cyclin E; enzyme activity; inhibitor; 0.3 µM): -6%
COc1cc(-c2cn(C3CCc4c(F)cccc4N(CC(F)(F)F)C3=O)nn2)ccc1-n1cnc(C)c1 (stereo not drawn) — remaining binding (CDK3; cell-free assay; competition with immobilised ligand; 1 µM): 100%
CC(C)(C)c1nc2c(s1)c1nc(N)ncc1c1ccc(NS(=O)(=O)c3c(F)cccc3F)c(F)c12 — remaining activity (Cyclin-dependent kinase 3, with cyclin C (CDK3, Homo sapiens, UniProt Q00526); enzyme activity; inhibitor; radiometric; 1 µM): 97%
